Measurements from ChEMBL document CHEMBL1123632, “Cardiotonic agents. 7. Inhibition of separated forms of cyclic nucleotide phosphodiesterase from guinea pig cardiac muscle by 4,5-dihydro-6-[4-(1H-imidazol-1-yl)phenyl]-3(2H)-pyridazinones and related compounds. Structure-activity relationships and correlation with in vivo positive inotropic …” (J Med Chem, 1987).
Several values for one entry are separate records, joined by “and”; a condition that tells them apart may be missing. Identical values can stand only once.

Tests used:
Phosphodiesterase 1 [1] = target: T1, Phosphodiesterase 1 (Homo sapiens, UniProt P54750+Q01064+Q14123); test: Inhibition of cAMP PDE I enzyme in guinea pig at 1E-5M concentration; assay type: protein assay; settings: Cavia porcellus; target entry is the homologue from another species
PDE II (Cavia porcellus) = test: Inhibition of cAMP PDE II enzyme in guinea pig at 1E-4M concentration.
[2] = Ratio of IC50 values for PDE III and PDE II.
[3] = target: T2, cGMP-dependent 3',5'-cyclic phosphodiesterase (Homo sapiens, UniProt O00408); test: Inhibition of cGMP PDE II enzyme in guinea pig at 1E-5M concentration; settings: Cavia porcellus; target entry is the homologue from another species
[4] = target: T2, cGMP-dependent 3',5'-cyclic phosphodiesterase; test: Inhibition of cGMP PDE II enzyme in guinea pig at 1E-4M concentration; settings: Cavia porcellus; target entry is the homologue from another species
Phosphodiesterase 3 [5] = target: T3, Phosphodiesterase 3 (Homo sapiens, UniProt Q14432+Q13370); test: Inhibitory concentration against cAMP PDE III enzyme in guinea pig; assay type: protein assay, Cavia porcellus; settings: target entry is the homologue from another species
[6] = target: T2, cGMP-dependent 3',5'-cyclic phosphodiesterase; test: Inhibition of PDE II enzyme in guinea pig; design: species or system Cavia porcellus; settings: target entry is the homologue from another species
PDE I (Cavia porcellus) [7] = test: Inhibitory concentration against cGMP PDE I enzyme in guinea pig
[8] = Ratio of IC50 values for PDE III and PDE I.
Phosphodiesterase 3 [9] = target: T3, Phosphodiesterase 3; test: Inhibition of cAMP PDE III enzyme in guinea pig at 1E-5M concentration; assay type: protein assay; settings: Cavia porcellus; target entry is the homologue from another species
Phosphodiesterase 1 [10] = target: T1, Phosphodiesterase 1; test: Inhibition of cGMP PDE I enzyme in guinea pig at 1E-4M concentration; assay type: protein assay; settings: Cavia porcellus; target entry is the homologue from another species
[11] = target: T2, cGMP-dependent 3',5'-cyclic phosphodiesterase; test: Inhibition of cAMP PDE II enzyme in guinea pig at 1E-5M concentration; settings: Cavia porcellus; target entry is the homologue from another species
Canis familiaris = organism: Canis familiaris; test: Effective dose required to increase myocardial contractility in dog.; assay type: functional; settings: Canis lupus familiaris, Myocardium
Method in brief: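 Anesthetized mongrel dogs (either sex): pentobarbital 35 mg/kg iv, then 5 mg kg⁻¹ h⁻¹ infusion. After 30-min control, compound in saline or dilute HCl/NaOH diluted with saline given iv over 1 min, cumulative half-log doses (typically four to six), 10–30 min apart.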

PDE I (Cavia porcellus) [12] = test: Inhibitory concentration against cAMP PDE I enzyme in guinea pig
[13] = target: T2, cGMP-dependent 3',5'-cyclic phosphodiesterase; test: Inhibitory concentration against cGMP PDE II enzyme in guinea pig; design: species or system Cavia porcellus; settings: target entry is the homologue from another species
Phosphodiesterase 1 [14] = target: T1, Phosphodiesterase 1; test: Inhibition of cGMP PDE I enzyme in guinea pig at 1E-5M concentration; assay type: protein assay; settings: Cavia porcellus; target entry is the homologue from another species
Phosphodiesterase 1 [15] = target: T1, Phosphodiesterase 1; test: Inhibition of cAMP PDE I enzyme in guinea pig at 1E-4M concentration.; assay type: protein assay; settings: Cavia porcellus; target entry is the homologue from another species
Phosphodiesterase 3 [16] = target: T3, Phosphodiesterase 3; test: Inhibition of cAMP PDE III enzyme in guinea pig at 1E-4M concentration.; assay type: protein assay; settings: Cavia porcellus; target entry is the homologue from another species
[17] = target: T2, cGMP-dependent 3',5'-cyclic phosphodiesterase; test: Inhibition of cGMP PDE II enzyme in guinea pig at 10e-4 M; settings: Cavia porcellus, target entry is the homologue from another species
[18] = target: T2, cGMP-dependent 3',5'-cyclic phosphodiesterase; test: Inhibitory concentration against cAMP PDE II enzyme in guinea pig; design: species or system Cavia porcellus; settings: target entry is the homologue from another species
Phosphodiesterase 1 [19] = target: T1, Phosphodiesterase 1; test: Inhibitory concentration against cAMP PDE I enzyme in guinea pig; assay type: protein assay, Cavia porcellus; settings: target entry is the homologue from another species
Phosphodiesterase 1 [20] = target: T1, Phosphodiesterase 1; test: Inhibition of cAMP PDE I enzyme in guinea pig at 1E-4M; assay type: protein assay; settings: Cavia porcellus; target entry is the homologue from another species
[21] = target: T2, cGMP-dependent 3',5'-cyclic phosphodiesterase; test: Inhibition of cAMP PDE II enzyme in guinea pig at 1E-4M; settings: Cavia porcellus; target entry is the homologue from another species
Phosphodiesterase 1 [22] = target: T1, Phosphodiesterase 1; test: Inhibition of cGMP PDE I enzyme in guinea pig at 1E-4M; assay type: protein assay; settings: Cavia porcellus; target entry is the homologue from another species
Phosphodiesterase 3 [23] = target: T3, Phosphodiesterase 3; test: Inhibition of cAMP PDE III enzyme in guinea pig at 1E-4M; assay type: protein assay; settings: Cavia porcellus; target entry is the homologue from another species
Phosphodiesterase 1 [24] = target: T1, Phosphodiesterase 1; test: Inhibitory concentration against cGMP PDE I enzyme in guinea pig; assay type: protein assay, Cavia porcellus; settings: target entry is the homologue from another species
[25] = target: T2, cGMP-dependent 3',5'-cyclic phosphodiesterase; test: Inhibition of cGMP PDE II enzyme in guinea pig at 1E-4M; settings: Cavia porcellus; target entry is the homologue from another species

T2 sequence (O00408 whole entry): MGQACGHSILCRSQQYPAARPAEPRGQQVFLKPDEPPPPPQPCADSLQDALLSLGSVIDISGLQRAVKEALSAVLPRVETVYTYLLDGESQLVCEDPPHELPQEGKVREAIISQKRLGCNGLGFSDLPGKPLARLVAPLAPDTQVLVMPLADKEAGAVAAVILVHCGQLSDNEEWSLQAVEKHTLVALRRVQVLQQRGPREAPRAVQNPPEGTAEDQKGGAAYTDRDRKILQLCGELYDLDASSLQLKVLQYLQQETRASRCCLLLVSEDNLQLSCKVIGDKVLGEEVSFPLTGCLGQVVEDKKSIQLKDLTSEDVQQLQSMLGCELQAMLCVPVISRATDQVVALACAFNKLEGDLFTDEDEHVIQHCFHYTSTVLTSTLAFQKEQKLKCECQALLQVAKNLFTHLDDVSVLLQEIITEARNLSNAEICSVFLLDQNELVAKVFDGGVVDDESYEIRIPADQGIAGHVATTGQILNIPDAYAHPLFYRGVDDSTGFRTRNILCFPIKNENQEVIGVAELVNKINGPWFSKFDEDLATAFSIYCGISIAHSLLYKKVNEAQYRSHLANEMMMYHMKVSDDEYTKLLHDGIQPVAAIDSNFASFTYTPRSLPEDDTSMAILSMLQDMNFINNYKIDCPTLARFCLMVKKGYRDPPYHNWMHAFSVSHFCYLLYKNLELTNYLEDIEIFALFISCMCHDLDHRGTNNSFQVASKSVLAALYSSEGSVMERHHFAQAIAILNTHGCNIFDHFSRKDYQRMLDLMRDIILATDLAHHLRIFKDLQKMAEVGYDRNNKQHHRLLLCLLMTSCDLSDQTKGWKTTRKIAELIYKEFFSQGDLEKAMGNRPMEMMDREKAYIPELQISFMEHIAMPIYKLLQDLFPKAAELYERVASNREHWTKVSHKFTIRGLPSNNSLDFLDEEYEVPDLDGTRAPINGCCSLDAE

| Compound | inhibition (Phosphodiesterase 1 [1]) [%] | inhibition (PDE II (Cavia porcellus)) [%] | Ratio [2] | inhibition [3] [%] | inhibition [4] [%] | IC50 (Phosphodiesterase 3 [5]) [µM] | IC50 (PDE I (Cavia porcellus) [7]) [µM] | Ratio [8] | inhibition (Phosphodiesterase 3 [9]) [%] | inhibition (Phosphodiesterase 1 [10]) [%] | inhibition [11] [%] | IC50 (PDE I (Cavia porcellus) [12]) [µM] | IC50 [13] [µM] | inhibition (Phosphodiesterase 1 [14]) [%] | inhibition (Phosphodiesterase 1 [15]) [%] | inhibition (Phosphodiesterase 3 [16]) [%] | IC50 [18] | inhibition [25] [%] | ED50 (Canis familiaris) [mg/kg] | also measured |
| --- | --- | --- | --- | --- | --- | --- | --- | --- | --- | --- | --- | --- | --- | --- | --- | --- | --- | --- | --- | --- |
| Cc1nccn1-c1ccc(C2=NNC(=O)CC2)cc1 | 1 | 19 | 5.4 | 4 |  | 2.3 | 530 | 2.9 | 57 | 18 | 8 | 790 | 380 | 0 | 16 | 64 | 420 µM |  | 0.3 | inhibition [17]: 22% |
| O=C1CCC(c2ccc(-n3cncn3)cc2)=NN1 | 7 | 20 |  | 7 |  |  |  |  | 33 |  | 6 |  |  | 6 |  | 51 |  | 24 |  |  |
| Nc1cc(-c2ccncc2)c[nH]c1=O [INAMRINONE] |  |  |  |  |  |  |  |  |  |  |  |  |  |  |  |  | 720 µM and 580 µM |  |  | IC50 (Phosphodiesterase 1 [19]): > 1000 µM; IC50 (Phosphodiesterase 1 [24]): > 1000 µM |
| O=C1CCC(c2ccc(-n3cnc4ccccc43)cc2)=NN1 | 9 | 67 | 28.5 | 24 | 70 | 1.2 | 220 | 4.3 | 66 | 36 | 24 | 280 | 34 | 9 | 25 | 88 | 42 µM |  | 0.1 |  |
| CC1CC(=O)NN=C1c1ccc(-n2cnc3c2CCCC3)cc1 (stereo not drawn) [TETRAHYDROBENXIMIDAZOLE] | 13 | 65 | 3.2 | 21 | 68 | 0.15 | 85 | 2 | 64 | 54 | 21 | 75 | 43 | 17 | 57 | 90 | 46 µM |  | 0.025 |  |

Second part, led by results:

| inhibition (Phosphodiesterase 1 [1]) [%] | inhibition (PDE II (Cavia porcellus)) [%] | Ratio [2] | inhibition [3] [%] | inhibition [4] [%] | IC50 (Phosphodiesterase 3 [5]) [µM] | IC50 (PDE I (Cavia porcellus) [7]) [µM] | Ratio [8] | inhibition (Phosphodiesterase 3 [9]) [%] | inhibition (Phosphodiesterase 1 [10]) [%] | inhibition [11] [%] | IC50 (PDE I (Cavia porcellus) [12]) [µM] | IC50 [13] [µM] | inhibition (Phosphodiesterase 1 [14]) [%] | inhibition (Phosphodiesterase 1 [15]) [%] | inhibition (Phosphodiesterase 3 [16]) [%] | IC50 [18] | inhibition [25] [%] | Compound | ED50 (Canis familiaris) [mg/kg] | also measured |
| --- | --- | --- | --- | --- | --- | --- | --- | --- | --- | --- | --- | --- | --- | --- | --- | --- | --- | --- | --- | --- |
| 6 | 44 | 200 | 10 | 51 | 22 | > 500 | < 44 | 41 | 28 | 13 | > 500 | 88 | 7 | 20 | 64 |  |  | Nc1cc(-c2ccc(-n3ccnc3)cc2)nnc1O | 0.3 | IC50 [6]: 110 µM |
| 0 |  |  | 7 |  | 43 |  |  | 25 |  | 15 |  |  | 2 |  |  |  | 26 | CC1CC(c2ccc(-n3ccnc3)cc2)=NNC1=O (stereo not drawn) | 1 | IC50 (Phosphodiesterase 1 [19]): > 1000 µM; inhibition (Phosphodiesterase 1 [20]): 8%; inhibition [21]: 27%; inhibition (Phosphodiesterase 1 [22]): 8%; inhibition (Phosphodiesterase 3 [23]): 63%; IC50 (Phosphodiesterase 1 [24]): > 1000 µM |
| 6 | 21 | 121 | 10 | 28 | 40 | > 1000 | 43 | 28 | 8 | 10 | 930 | 340 | 3 | 9 | 65 | 330 µM |  | O=C1CCC(c2cccc(-n3ccnc3)c2)=NN1 | 0.3 |  |
| 3 |  |  | 7 |  |  |  |  | 57 | 10 | 4 |  |  | 3 | 8 | 76 |  | 20 | O=C1CCC(c2ccc(-n3ccnc3)cc2)=NN1 [IMAZODAN] | 0.045 | inhibition [21]: 17% |
| 3 |  |  | 7 |  |  |  |  | 69 |  | 5 |  |  | 9 |  |  |  | 23 | CC1CC(O)=NN=C1c1ccc(-n2ccnc2)cc1 (stereo not drawn) [CI-930] | 0.013 | inhibition (Phosphodiesterase 1 [20]): 9%; inhibition [21]: 18%; inhibition (Phosphodiesterase 1 [22]): 12% |
| 4 |  |  | 11 | 27 | 7.2 |  |  | 56 | 15 |  |  |  | 6 | 17 | 80 |  |  | Oc1ccc(-c2ccc(-n3ccnc3)cc2)nn1 | 0.11 | IC50 (Phosphodiesterase 1 [19]): 660 µM; IC50 (Phosphodiesterase 1 [24]): 580 µM |
